Source: ChEMBL document CHEMBL1135551, “N-Acylvanillamides: development of an expeditious synthesis and discovery of new acyl templates for powerful activation of the vanilloid receptor” (J Med Chem, 2002)

Key:
[1] = molecular target: T1, Transient receptor potential cation channel subfamily V member 1 (Homo sapiens, UniProt Q8NER1); assay: Percent absolute effect obtained with ionomycin, measured by the entry of [Ca2+] into human embryonic kidney HEK293 cells overexpressing hVR1; type: functional, cell-based
T1 sequence (Q8NER1 whole entry): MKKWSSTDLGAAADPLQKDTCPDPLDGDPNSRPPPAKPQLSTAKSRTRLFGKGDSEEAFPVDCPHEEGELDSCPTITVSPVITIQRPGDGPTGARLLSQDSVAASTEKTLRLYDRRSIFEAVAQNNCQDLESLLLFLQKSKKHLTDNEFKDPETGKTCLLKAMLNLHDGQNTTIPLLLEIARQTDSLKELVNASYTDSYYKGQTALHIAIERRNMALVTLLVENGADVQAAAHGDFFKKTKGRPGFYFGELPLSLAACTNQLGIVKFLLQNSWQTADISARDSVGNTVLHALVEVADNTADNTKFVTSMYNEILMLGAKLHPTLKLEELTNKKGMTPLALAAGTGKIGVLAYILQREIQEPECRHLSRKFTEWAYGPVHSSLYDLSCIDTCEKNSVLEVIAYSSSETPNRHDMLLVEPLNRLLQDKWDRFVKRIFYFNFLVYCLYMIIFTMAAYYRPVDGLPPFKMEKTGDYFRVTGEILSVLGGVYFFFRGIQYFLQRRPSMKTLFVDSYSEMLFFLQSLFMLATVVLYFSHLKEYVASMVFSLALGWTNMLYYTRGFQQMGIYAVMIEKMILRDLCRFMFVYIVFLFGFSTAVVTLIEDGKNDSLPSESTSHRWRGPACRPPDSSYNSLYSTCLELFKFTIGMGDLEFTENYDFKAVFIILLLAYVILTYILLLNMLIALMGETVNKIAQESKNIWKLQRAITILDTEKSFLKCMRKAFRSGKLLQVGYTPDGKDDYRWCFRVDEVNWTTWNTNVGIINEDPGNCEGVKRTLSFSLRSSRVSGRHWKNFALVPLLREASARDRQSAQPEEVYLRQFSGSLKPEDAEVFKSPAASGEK
Method in brief: (§1)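 HEK-293 cells overexpressing human VR1, grown in MEM with nonessential amino acids, 10% FCS, 0.2 mM glutamine at 37 °C; plated on poly-L-lysine a day before. Cells loaded 2 h at 25 °C with 4 µM Fluo-3 methyl ester, washed, trypsinized, suspended in Tyrode pH 7.4 without BSA.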

[2] = molecular target: T1, Transient receptor potential cation channel subfamily V member 1; assay: Concentration necessary to induce a relative half-maximal response measured by the entry of [Ca2+] into human embryonic kidney HEK293 cells overexpressing the human VR1; type: functional, cell-based; method in brief: as §1

**Q.** `CCCCCCCC[C@H]1C[C@H]1CCCCCCCCCCCC(=O)NCc1ccc(O)c(OC)c1` was tested. Which Response [1] did it give?
**A.** The Response was 91%.

**Q.** And the EC50 [2]?
**A.** The EC50 was 79.4 nM.

**Q.** How did the Response [1] turn out when `COc1cc(CNC(=O)[C@]23CC[C@@H](C)[C@H](C)[C@H]2C2=CC[C@@H]4[C@@]5(C)CC[C@H](O)C(C)(C)[C@@H]5CC[C@@]4(C)[C@]2(C)CC3)ccc1O` was run?
**A.** The Response was 14.3%.

**Q.** How did the Response [1] turn out when `CCCCCC/C=C/C#CCCCCCCCC(=O)NCc1ccc(O)c(OC)c1` was run?
**A.** Its Response is 70.7%.

**Q.** What about the EC50 [2] of the same compound?
**A.** Its EC50 is 1.26 nM.

**Q.** With `COc1cc(CNC(=O)/C=C(\C)CCC=C(C)C)ccc1O` as the compound, how does the Response [1] read?
**A.** Its Response is 70.9%.

**Q.** And the EC50 [2]?
**A.** The EC50 was 39.8 nM.

**Q.** How did the Response [1] turn out when `CCCCC/C=C\C/C=C\C/C=C\C/C=C\CCCC(=O)NCc1ccc(O)c(OC)c1` was run?
**A.** The Response was 74.8%.

**Q.** And the EC50 [2]?
**A.** Its EC50 is 0.501 nM.

**Q.** How did the Response [1] turn out when `CCCCCCC(=O)CCCCCCCCCCC(=O)NCc1ccc(O)c(OC)c1` was run?
**A.** Its Response is 67%.

**Q.** What about the EC50 [2] of the same compound?
**A.** Its EC50 is 6.31 nM.

**Q.** Which Response [1] does the source give for `C/C=C/C=C/C(=O)NCc1ccc(O)c(OC)c1` here?
**A.** Its Response is 34.6%.

**Q.** `CCCCCCCCC#CCCCCCCCC(=O)NCc1ccc(O)c(OC)c1` was tested. Which Response [1] did it give?
**A.** Its Response is 73.7%.

**Q.** What about the EC50 [2] of the same compound?
**A.** Its EC50 is 12.6 nM.

**Q.** Which results are given for `C=CCCCCCCCCC(=O)NCc1ccc(O)c(OC)c1`?
**A.** Response [1]: 85%; EC50 [2]: 2 nM

**Q.** With `CCCCCCCC/C=C\CCCCCCCCCCC(=O)NCc1ccc(O)c(OC)c1` as the compound, how does the Response [1] read?
**A.** Its Response is 91.4%.

**Q.** And the EC50 [2]?
**A.** The EC50 was 3.16 nM.

**Q.** `COc1cc(CNC(=O)CC[C@H](C)[C@@H]2CC[C@H]3[C@@H]4[C@@H](O)C[C@H]5C[C@@H](O)CC[C@@]5(C)[C@H]4C[C@@H](O)[C@]32C)ccc1O` was tested. Which Response [1] did it give?
**A.** The Response was 5.8%.

**Q.** For `COc1cc(CNC(=O)[C@@]2(C)CCC[C@@]3(C)[C@H]2CC=C2C=C(C(C)C)CC[C@@H]23)ccc1O`, which Response [1] is on record?
**A.** The Response was 37.5%.

**Q.** Which Response [1] does the source give for `CCCCCC[C@H](C/C=C\CCCCCCCC(=O)NCc1ccc(O)c(OC)c1)OC(C)=O` here?
**A.** Its Response is 93.5%.

**Q.** Which Response [1] does the source give for `CCCCCCCC/C=C\CCCCCCCC(=O)NCc1ccc(O)c(OC)c1` [OLVANIL] here?
**A.** The Response was 67.2%.

**Q.** And the EC50 [2]?
**A.** Its EC50 is 0.501 nM.

**Q.** For `COc1cc(CNC(=O)CCCC/C=C/C(C)C)ccc1O`, which Response [1] is on record?
**A.** The Response was 65.4%.

**Q.** How did the Response [1] turn out when `C=C(C)[C@@H]1CC[C@]2(C(=O)NCc3ccc(O)c(OC)c3)CC[C@]3(C)[C@H](CC[C@@H]4[C@@]5(C)CC[C@H](O)C(C)(C)[C@@H]5CC[C@]43C)[C@@H]12` was run?
**A.** Its Response is 88.6%.

**Q.** What about the EC50 [2] of the same compound?
**A.** Its EC50 is 126 nM.

**Q.** For `CCCCCCCC[C@@H]1C[C@@H]1CCCCCCCC(=O)NCc1ccc(O)c(OC)c1`, which Response [1] is on record?
**A.** Its Response is 86.7%.

**Q.** And the EC50 [2]?
**A.** Its EC50 is 1.26 nM.

**Q.** For `COc1cc(CNC(=O)[C@H]2[C@@H](C=C(C)C)C2(C)C)ccc1O`, which Response [1] is on record?
**A.** Its Response is 85%.

**Q.** And the EC50 [2]?
**A.** The EC50 was 200 nM.

**Q.** `CCCCCCCCCCCCCCCCCC(=O)NCc1ccc(O)c(OC)c1` was tested. Which Response [1] did it give?
**A.** The Response was 32.4%.

**Q.** Which Response [1] does the source give for `COc1cc(CNC(=O)CCCCCCCCC2CC2)ccc1O` here?
**A.** The Response was 96.2%.

**Q.** And the EC50 [2]?
**A.** The EC50 was 3.16 nM.

**Q.** How did the Response [1] turn out when `COc1cc(CNC(=O)C2CC2(C)CCCC(C)CCCC(C)CCCC(C)C)ccc1O` (configuration not stated) was run?
**A.** Its Response is 91.2%.

**Q.** What about the EC50 [2] of the same compound?
**A.** The EC50 was 2.51 nM.

**Q.** For `COc1cc(CNC(=O)CCCCCCCC/C=C/CCCCCCCCC(=O)NCc2ccc(O)c(OC)c2)ccc1O`, which Response [1] is on record?
**A.** The Response was 85.7%.

**Q.** And the EC50 [2]?
**A.** Its EC50 is 1.58 nM.

**Q.** `CCCCCC[C@@H](O)CC1CC1CCCCCCCC(=O)NCc1ccc(O)c(OC)c1` (some centres not stated) was tested. Which Response [1] did it give?
**A.** The Response was 98%.

**Q.** What about the EC50 [2] of the same compound?
**A.** Its EC50 is 5.01 nM.

**Q.** Which results are given for `CCCCCC[C@@H](O)C/C=C\CCCCCCCC(=O)NCc1ccc(O)c(OC)c1`?
**A.** Response [1]: 85%; EC50 [2]: 3.16 nM

**Q.** `COc1cc(CNC(=O)C2C(C(=O)NCc3ccc(O)c(OC)c3)[C@H]3C=C[C@@H]2C3)ccc1O` (stereo in doubt; cis) was tested. Which Response [1] did it give?
**A.** The Response was 16.4%.

**Q.** What does the source list for `COc1cc(CNC(=O)CCCCCCCCCCCCCCCCCCC(=O)NCc2ccc(O)c(OC)c2)ccc1O`?
**A.** Response [1]: 83.4%; EC50 [2]: 501 nM

**Q.** For `C=C(C)[C@H]1CC=C(C(=O)NCc2ccc(O)c(OC)c2)CC1`, which Response [1] is on record?
**A.** The Response was 74.5%.

**Q.** And the EC50 [2]?
**A.** The EC50 was 794 nM.

**Q.** `COc1cc(CNC(=O)/C=C(C)/C=C/C=C(C)/C=C/C2=C(C)CCCC2(C)C)ccc1O` was tested. Which Response [1] did it give?
**A.** Its Response is 92.6%.

**Q.** What about the EC50 [2] of the same compound?
**A.** Its EC50 is 3.98 nM.

**Q.** `C=C(C(=O)NCc1ccc(O)c(OC)c1)[C@H]1CC[C@]2(C)CCC[C@](C)(O)[C@H]2C1` was tested. Which Response [1] did it give?
**A.** Its Response is 78.9%.

**Q.** What about the EC50 [2] of the same compound?
**A.** Its EC50 is 200 nM.

**Q.** For `COc1cc(CNC(=O)C2C(C(=O)NCc3ccc(O)c(OC)c3)[C@H]3C=C[C@@H]2C3)ccc1O` (stereo in doubt; trans), which Response [1] is on record?
**A.** Its Response is 37.2%.

**Q.** What does the source list for `COc1cc(CNC(=O)/C=C(\C)CC/C=C(\C)CCC=C(C)C)ccc1O`?
**A.** Response [1]: 79.9%; EC50 [2]: 0.501 nM

**Q.** Which Response [1] does the source give for `COc1cc(CNC(=O)/C=C(\C)CCC[C@H](C)CCC[C@H](C)CCCC(C)C)ccc1O` here?
**A.** Its Response is 85%.

**Q.** What about the EC50 [2] of the same compound?
**A.** Its EC50 is 2 nM.

**Q.** How did the Response [1] turn out when `CCCCCC[C@@H](O)CCCCCCCCCCC(=O)NCc1ccc(O)c(OC)c1` was run?
**A.** The Response was 69.7%.

**Q.** And the EC50 [2]?
**A.** The EC50 was 5.01 nM.
